The conditions of data set [1]: ref Bodick et al., 1997; Shekhar et al., 2001, 2008; cited from earlier work.
Data set [2] relates to amphetamine-induced hyperlocomotion in rats. The note with it: ref Stanhope et al., 2001; cited from earlier work.
Data set [3] deals with T1, rat M4 mAChR (Rattus norvegicus, UniProt P08485).
T1 sequence (P08485 1-478): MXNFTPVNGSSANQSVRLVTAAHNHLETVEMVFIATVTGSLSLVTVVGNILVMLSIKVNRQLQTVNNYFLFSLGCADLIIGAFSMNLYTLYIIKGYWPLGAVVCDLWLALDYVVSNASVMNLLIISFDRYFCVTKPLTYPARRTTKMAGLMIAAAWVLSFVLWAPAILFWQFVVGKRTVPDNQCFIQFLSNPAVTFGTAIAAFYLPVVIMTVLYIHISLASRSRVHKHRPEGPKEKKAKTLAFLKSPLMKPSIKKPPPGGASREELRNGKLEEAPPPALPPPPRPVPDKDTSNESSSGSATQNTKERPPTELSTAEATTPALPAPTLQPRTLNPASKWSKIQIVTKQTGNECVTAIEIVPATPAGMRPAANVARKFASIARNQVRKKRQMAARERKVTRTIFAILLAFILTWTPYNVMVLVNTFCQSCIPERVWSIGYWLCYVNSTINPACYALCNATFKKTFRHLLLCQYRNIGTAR
Conditions: ref Shirey et al., 2008, cited from earlier work.

Data set [4] addresses T2, rM4 receptor (Rattus norvegicus, UniProt P08485).
T2 sequence (P08485 1-478): T1 sequence (P08485 1-478)
Conditions: ref Shirey et al., 2008; cited from earlier work.

For data set [5] the following is noted: ref Shirey et al., 2008; cited from earlier work.
A further data set concerns other mAChR subtypes. Conditions: ref Shirey et al., 2008; cited from earlier work.
Data set [6] is described as follows: Formulation into homogeneous dosing solution. It counts as physicochemical. Conditions: vehicles acceptable for in vivo studies. The method, boiled down: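 Test compound was jet-milled to uniform nanoparticles before vehicle formulation. It was then dissolved at 56.6 mg/ml in 10% Tween 80 in double-deionized water, with pH adjusted to about 7.0 using 1 N NaOH. The mixture was sonicated until a uniform homogeneous solution formed, for intraperitoneal dosing.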

The target of data set [7] is T2, rM4 receptor. In words: [3H]NMS equilibrium radioligand binding, membranes from rM4-expressing CHO cells. Conditions: 0.1 nM [3H]NMS; concentrations up to 30 µM.
The target of data set [8] is T1, rat M4 mAChR. It counts as cell-based. The note with it: compound alone.
Data set [9] deals with amphetamine-induced hyperlocomotion in rats. In words: Amphetamine-induced hyperlocomotion. Type of data set: in vivo, rat. The note with it: 56.6 mg/kg i.p., 30-min pretreatment; 1 mg/kg s.c. amphetamine; 60 min.
Data set [10] has as its system motor performance in rats. As to the kind of experiment: Rotorod test. It counts as in vivo, rat. Conditions: 30, 56.6, or 100 mg/kg i.p., 30-min pretreatment. The method, boiled down: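 Rats got one 120-s training trial, then two 85-s trials about 10 min apart, on a 7.5-cm rod turning at a constant 20 rpm. They were pretreated i.p. for 30 min with vehicle or test compound (30, 56.6 or 100 mg/kg, salt form, 1.0 ml/kg in 10% Tween 80/water, pH ~7.0). Time on the rod was recorded, capped at 85 s. Analysis was one-way ANOVA with Dunnett's test versus vehicle.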
For orientation: The rotarod test checks motor coordination on a turning rod.

A short description of data set [11]: Brain and plasma exposure pharmacokinetic profiling. Type of data set: in vivo, rat. The note with it: male rats, 56.6 mg/kg i.p.; mean ± S.E.M., n = 3. The method, boiled down:
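Male Sprague-Dawley rats (225–250 g), fasted overnight. Test compound dissolved at 56.6 mg/ml in 10% Tween 80/water, pH ~7.0 (1 N NaOH), sonicated, and given at 56.6 mg/kg i.p. Brain and trunk plasma taken at 0.5, 1, 2 and 4 h, three rats per time point. Brain homogenized in acetonitrile/methanol and plasma precipitated with acidified acetonitrile, both with internal standard. Analyzed by positive-ESI LC-MS-MS, linear 50 ng/ml–100 µg/ml. AUC0-∞ by trapezoidal method.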

Data set [12] concerns panel of 68 discrete GPCRs, ion channels, transporters, and enzymes. As to the kind of experiment: MDS Pharma LeadProfiling Screen radioligand binding panel. The note with it: 10 µM; for VU0152099 with the single exception of GABAA receptors.
Data set [13] addresses T3, human M4 muscarinic receptor (Homo sapiens, UniProt P08173).
T3 sequence (P08173 1-479): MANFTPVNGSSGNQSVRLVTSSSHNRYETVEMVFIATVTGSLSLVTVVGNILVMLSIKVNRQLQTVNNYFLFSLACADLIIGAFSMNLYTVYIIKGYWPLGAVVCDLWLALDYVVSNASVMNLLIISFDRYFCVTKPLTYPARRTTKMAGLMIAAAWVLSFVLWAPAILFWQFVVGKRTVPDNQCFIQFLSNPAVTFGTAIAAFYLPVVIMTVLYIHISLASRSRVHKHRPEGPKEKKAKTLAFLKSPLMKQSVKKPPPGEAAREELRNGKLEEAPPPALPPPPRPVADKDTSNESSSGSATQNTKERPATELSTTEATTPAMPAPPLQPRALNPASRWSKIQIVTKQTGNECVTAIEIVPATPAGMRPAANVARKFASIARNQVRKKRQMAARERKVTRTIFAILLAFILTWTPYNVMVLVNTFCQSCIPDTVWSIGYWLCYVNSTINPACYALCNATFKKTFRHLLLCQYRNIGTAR
The note with it: in presence of compound.

The values that follow come from PMC2745822 (The Journal of pharmacology and experimental therapeutics, 2008).

SMILES strings stand for the structures. Values joined by “and” are separate entries in the source; they are usually repeats but may differ in a detail not shown here. Equal values may be shown once. Read-outs that look alike come from different tables or passages of the source.

Regarding `CCCCCCOc1nsnc1C1=CCCN(C)C1` [xanomeline, 3-[3-hexyloxy-1,2,5-thiadiazo-4-yl]-1,2,5,6-tetrahydro-1-methylpyridine], the clinical efficacy result in [1] is “demonstrated efficacy as both a cognition-enhancing agent and an antipsychotic agent”. For the same molecule, the “effect on amphetamine-induced hyperlocomotion” value in data set [2] is recorded as “reversal of amphetamine-induced hyperlocomotion in rats”.

As usually defined, the EC50 is the concentration giving half of the maximal effect. In the case of `Cc1cc(C)c2c(N)c(C(=O)NCc3ccc(Cl)cc3)sc2n1` [VU10010, 3-amino-N-(4-chlorobenzyl)-4,6-dimethylthieno[2,3-b]pyridine-2-carboxamide], the 50% effective concentration (EC50) on rat M4 mAChR [3] (read-out: M4 EC50) is approximately 400 nM. Moreover, the “potentiation (-fold shift) of the M4 ACh CRC” value at rat M4 mAChR [3] is on record as 47 fold. Moreover, at rM4 receptor [4], the “decrease in the ACh Ki” value is 14 fold. Moreover, the “log P” value in data set [5] is ~ 4.5 and 4.5. Moreover, in the data set on other mAChR subtypes, the “activation of the other mAChR subtypes” value was “causes no activation of the other mAChR subtypes”. The “formulation into homogeneous dosing solution” value in [6] is given as “unable to formulate VU10010 into a homogeneous solution in any acceptable vehicle”.

As for `COc1ccc(CNC(=O)c2sc3nc(C)cc(C)c3c2N)cc1` [VU0152100, 3-amino-N-(4-methoxybenzyl)-4,6-dimethylthieno[2,3-b]pyridine carboxamide], the “displacement of [3H]NMS” value on rM4 receptor [7] was “neither M4 PAM displaced”. On rat M4 mAChR [8], the “response in the absence of an ACh EC20 (agonist activity)” value is recorded as “neither VU0152099 nor VU0152100 elicited a response”. Also, the “effect on amphetamine-induced hyperlocomotion” value in [9] is “produced robust decreases in amphetamine-induced hyperlocomotion”. Moreover, the “effect on performance in the rotorod test” value in [10] is “had no effect on performance in the rotorod test”. In data set [11], the “Mean AUC (0-∞) brain” value came out at 5726.35 ± 694.68 ng·h/g, the “Mean AUC(0-∞) plasma” value is 6570.35 ± 235.87 ng·h/mL, the t1/2 brain was 1.12 ± 0.01 h and the t1/2 plasma stood at 1.62 ± 0.69 h. In addition, in data set [12], the “displacement of binding, all targets tested” value is reported as “less than 50%”. Further, in [13], the “maximal response to ACh” value is “approximately 130%”. Further, the “formulation into homogeneous dosing solution” value in data set [6] is “afforded homogeneous dosing solutions in multiple vehicles acceptable for in vivo studies”.
